Results taken from the RNAGym collection of RNA variant scans (doi:10.1126/science.aae0568).
Fewer inactive variants are shown than the library holds.

B1: tRNA (parent)
chain: GUUCCGUUGGCGUAAUGGUAACGCGUCUCCCUCCUAAGGAGAAGACUGCGGGUUCGAGUCCCGUACGGAACG

Variants of: B1
Experiment: yeast fitness relative to wild type (ratio to wild type); higher = fitter; tRNA-Arg(CCU), competitive growth, 37 C, YPD
In short: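 Start and end populations of a pooled competition were compared by 100-nucleotide paired-end sequencing of gene amplicons. The Saccharomyces cerevisiae strains carried tRNA-Arg(CCU) gene variants at the native genomic locus, synthesised with a 3% per-site mutation rate at 69 sites, and competed in YPD at 37°C for 24 hours in six parallel replicates. Darwinian fitness relative to wild type was based on the change in genotype frequencies. Genotypes required ≥ 100 starting reads, and estimates < 0.5 were set to 0.5.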

Variant	yeast fitness
GUUCCGUUGGCGUACUGGUAACGCGUCUCGCCCUUAAGGAGAAGACUGCGGGUUCGAGUCCCGUAUGGACCG [A15C C30G U32C C34U C66U A70C]	≤ 0.5
GUUCCGUUGGCGUAAUGGUAACGCGACUCCCUCCUAAGAACAAGACUGCGGGUUCGAGUCCCGUACGGAACG [U26A G39A G41C]	≤ 0.5
GUUACGUUGGCGUACUGGUAACGCGUGUCCCUCCUAAGGAGAAGACUGCGGGUUCGAGUCCGGUACGGAACG [C4A A15C C27G C62G]	≤ 0.5
GUUCCGUUGGCGUAAUGGUAACCCGCCUCCCUCCUAAGGAGAAGAGUGCGGGUUUGAGUCCCGUACGGAACG [G23C U26C C46G C55U]	≤ 0.5
GUUCCGUUGGCGUAGUGGUAACGCGUCUCCCUCCUAAGCAGAAGAUUGCGGGUUCGAGUCCCGUACGGAACG [A15G G39C C46U]	0.689
GUUCCGUUGGUGUAAUGGUAACGCGUCUCCCUCCUAAGGGGAAGACUGCGGGUUCGAGUCCCGUACGGAACG [C11U A40G]	0.866
GUUCUGUUGGCGUAAUGGUAACGCGUCUCCGUCCUAAGGAGAAGACCCCGGGUUCGAGUCCCGUACGGAACG [C5U C31G U47C G48C]	≤ 0.5
GUUCCUUUGGCGUAAUGGUAACGCGUCUCCCUCCUAAGGGGAAGACUGCGGGUUCGAGUCACGCACGGAACG [G6U A40G C61A U64C]	≤ 0.5
GUUCUGUUGGCGUAAUGGUAACGCGACUCCCUCCUAAGGAGAAGAGUGCGGGUUCGAGUCCCGUACGGAACG [C5U U26A C46G]	0.717
GUUCGGUUGGCGUAAUGGUAACGCGUCUCCCUCCUAAGGAGAAGACUGCGGGUUCGAGUCCCGUACGCGACG [C5G G68C A69G]	0.54
GUUCCGUUGGCGUAAUGGUAACGCGUCUCCCUCCUAAGGAGGAGACUGGGGGUUCGAGUCCCGUACGGAACG [A42G C49G]	0.767
GUUCCGUUGGCGUAAUGGUAACGCGUCUCCCUCCUAAGGAGAAGCCUGCGGGUUCGAAUCCCGUACGGAACG [A45C G58A]	0.977
GUUACGUUGGCGUAAUGGUAACGCGUCUCCCUCCUAAGGAGAAGCCAGCGGGUUCGAGUCCCGUACGGAGCG [C4A A45C U47A A70G]	≤ 0.5
GUUCCGAUCGCGUAAUCGUAACGCGUCUCCCUCCUAAGGAGAAGACUGCGGGUUCGAGUCCCGUACGGAACG [U7A G9C G17C]	0.55
GUUCCGUUGGCGUAAUGGUAACGCGUCUGCCUCCCAAGGAGAAGACUGCGGGUUCAAGUCCGGUACGGAACG [C29G U35C G56A C62G]	≤ 0.5
GUUCCGUUGGCGAAAUGGUAACGCGUCUCCUUCCUAAGGAGAAGACUGUGGGUUCGAGUCCCGUAAAGAACG [U13A C31U C49U C66A G67A]	≤ 0.5
GUUCCGUUGGCGUAAUGGUAACGCGUCUCCCUCCUAUGGAGCAGACUGCGGGUUCGAGUCCCGUACGGCACG [A37U A42C A69C]	≤ 0.5
GUUCCGUUGGCGUAACGGUACCGCGUCUCCCUCCUAAGGACACGACUGCGGGUUCGAGUCCCGUACGGAACG [U16C A21C G41C A43C]	≤ 0.5
GUUCCGUUGGCGUAAUGGUUACGCGUCUCCCUCCUAAGGAGAUGACUGAGGGUUCGACUCCCGUACGGAACG [A20U A43U C49A G58C]	0.535

Variant	yeast fitness
GUUCCGUUGGCGUAAUGGUAACGCGUCUCCCUCCUAAGGAGAAGACUGCGGGUUCGAGUCCCUAACGGAACG [G63U U64A]	0.676
GUUCCGUUGGCGUAAUGGUAACGCGUUACCCUCCUAGGGAGAAGACUGCGGGUUCGCCUCCCGUACGGAACG [C27U U28A A37G A57C G58C]	1
GUUCGGUUCGCGUAAUGGUAACGCGUCUCCCUCCUAAGGAGAAGACUGCGGGUUCGAGUCCCGUUCGGAACG [C5G G9C A65U]	0.555
GUUCCGUUGGCGUAAUCGUAACGAGUCUCCCUCCUAAGGAGAAGACUGCGGGUUCGAGUCCCGUACGGAACG [G17C C24A]	0.56
GUCCCAUUGGCGUAAUGCUAACGCGUCUCUUUCCUAAGGAGAAGACUACGGGUUGGAGUCCCGUUCGGAACG [U3C G6A G18C C30U C31U G48A C55G A65U]	≤ 0.5
GUUCCGUUGGCGUGUUGGUAACGCGUCUCCCUCCUAAGGAGAAGACUGCGGGCUCGAGUCCCGUACGGUACG [A14G A15U U53C A69U]	0.599
GUUUCGAUGGCGUAAUGGUAACGCGUCUCCCUCCUGAGGAGAAGACUGCGGGUUCGAGUCCCGUACGGAACG [C4U U7A A36G]	≤ 0.5
GUUCCGUUGGCGUACUGGUAACGCGUCUCCCUCGUAUGGAGAAGAGUGCGGGUUCGAGUCCCGUACGGAACG [A15C C34G A37U C46G]	≤ 0.5
GUUCCGUUGACGUAAUGGUAACGCGUCUCCCUCCUAAGGAGAAGACUGCAGGUUCGAGACACGUACGGAACG [G10A G50A U59A C61A]	≤ 0.5
GUUCCGUUGGCGUAAUGGUAACGCGUCUCCCUACUAAGGAGAAGACUGCGGGUUCGGGUCCCGUACGGAACG [C33A A57G]	0.781
GUUCCGUUGGCGUAAUGAUAACGCCUCUCGCUCCUAAGGAUAAGACUGCGGGUUGGAGUCCCGUACGGAACG [G18A G25C C30G G41U C55G]	≤ 0.5
GUUCCGUUGGCGUAAUGGUAACGCGUUUCCCUCCUAAGGAAAAGACUGCGGGUUCGACUCCCGUACGGCACG [C27U G41A G58C A69C]	0.645
GUUCCGUUGGCAUAAUGGUAAAGAGUCUCCCUCCUAAGGAGAAGACUGCGGGUUCGAGUCCCGUACGGAACG [G12A C22A C24A]	≤ 0.5
GUUCCGUUAGCGUGAUGGUAAUGCGUCUCCAUCUUCAGGAGAAGCCUGCGGGUUCGAGUCUCGAACGGAACG [G9A A14G C22U C31A C34U A36C A45C C61U U64A]	0.546
GCUCCGUUGCUGUAAUGGUAACGCGUCUCCCUCAUACGGAGAAGACUGCGGGUUCGAGUACCGUACCGAACG [U2C G10C C11U C34A A37C C60A G67C]	0.7
GUCCCGUUGGCGUAAUGGUAACGCGUCUCCCUCCUAGGGAGAAGACUGCGGGUUCGAGUCCCGUACGGAACG [U3C A37G]	0.784
GUUCCGUUGGGGUAAUGGUAACGCGUCUCCCUCCUAAGGAGUCGACUGCGGGUUAGAGUCCCGUAAGGAACG [C11G A42U A43C C55A C66A]	≤ 0.5
GUUCCGUUGGCGUAAUGGUAUCGCGCCUCCCUCCUAAGGAGAAGGCUGCGGGUUCGAGUCCCGUACGGAACG [A21U U26C A45G]	≤ 0.5
GUUCCGUUGGCGUAAUGGUAACGCGUCUCCCUCCUAAGGAGAAGACUACGGGUUCCAGUCCCGUACGGAACG [G48A G56C]	0.618
